Measured values as given in ChEMBL document CHEMBL1126775, “A pharmacological, crystallographic, and quantum chemical study of new inotropic agents” (J Med Chem, 1993).
Several values for one entry are separate records, joined by “and”; a condition that tells them apart may be missing. Identical values can stand only once.

What was measured:
Cavia porcellus [1] = species: Cavia porcellus; assay: Effect on contractile force of spontaneously beating atria from reserpine treated guinea pigs at the concentration of 10 e-3 M (negative ionotropic effect); format: functional
Cavia porcellus [2] = species: Cavia porcellus; assay: Effect on frequency rate of spontaneously beating atria from reserpine treated guinea pigs at the concentration of 10 e-5 M; format: functional
Cavia porcellus [3] = species: Cavia porcellus; assay: Effect on contractile force of spontaneously beating atria from reserpine treated guinea pigs at the concentration of 10 e-4 M (negative ionotropic effect); format: functional
Cavia porcellus [4] = species: Cavia porcellus; assay: Effect on contractile force of spontaneously beating atria from reserpine treated guinea pigs at the concentration of 10 e-5 M; format: functional
Cavia porcellus [5] = species: Cavia porcellus; assay: Effect on frequency rate of spontaneously beating atria from reserpine treated guinea pigs at the concentration of 5 x 10 e-4 M (negative chronotropic ionotropic effect); format: functional
Cavia porcellus [6] = species: Cavia porcellus; assay: Effect on contractile force of spontaneously beating atria from reserpine treated guinea pigs at the concentration of 5x 10 e-5 M (negative ionotropic effect); format: functional
Cavia porcellus [7] = species: Cavia porcellus; assay: Effect on contractile force of spontaneously beating atria from reserpine treated guinea pigs at the concentration of 5x 10 e-4 M (negative ionotropic effect); format: functional
Cavia porcellus [8] = species: Cavia porcellus; assay: Effect on frequency rate of spontaneously beating atria from reserpine treated guinea pigs at the concentration of 2 x 10 e-3 M (negative chronotropic ionotropic effect); format: functional
Cavia porcellus [9] = species: Cavia porcellus; assay: Effect on frequency rate of spontaneously beating atria from reserpine treated guinea pigs at the concentration of 10 e-3 M (negative chronotropic ionotropic effect); format: functional
Cavia porcellus [10] = species: Cavia porcellus; assay: Effect on frequency rate of spontaneously beating atria from reserpine treated guinea pigs at the concentration of 10 e-4 M (negative chronotropic ionotropic effect); format: functional
Cavia porcellus [11] = species: Cavia porcellus; assay: Effect on contractile force of spontaneously beating atria from reserpine treated guinea pigs at the concentration of 2 x 10 e-3 M (negative ionotropic effect); format: functional
Cavia porcellus [12] = species: Cavia porcellus; assay: Effect on frequency rate of spontaneously beating atria from reserpine treated guinea pigs at the concentration of 5 x 10 e-5 M (negative chronotropic ionotropic effect)
Cavia porcellus [13] = species: Cavia porcellus; assay: Effect on contractile force of spontaneously beating atria from reserpine treated guinea pigs at the concentration of 10 e-5 M; arrhythmias; format: functional
Cavia porcellus [14] = species: Cavia porcellus; assay: Inotropic effect in electrically driven left atrium from reserpine-treated guinea pig at the concentration of 10 e-4 M; format: functional, Cardiac atrium
Outline: (§1)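 Atria from reserpine-pretreated guinea pigs (2 mg/kg ip, 48 and 24 h), tyramine-unresponsive only. Left atrium loaded 0.5 g, paced at 1.5 Hz with 3-ms square pulses at 10–20% above threshold. Equilibrated 90 min. Agents added cumulatively, 5 min per concentration. Isometric developed tension expressed as % increase over control.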

Cavia porcellus [15] = species: Cavia porcellus; assay: Effect on contractile force of spontaneously beating atria from reserpine treated guinea pigs at the concentration of 5x 10 e-4 M; format: functional
Cavia porcellus [16] = species: Cavia porcellus; assay: Inotropic effect in electrically driven left atrium from reserpine-treated guinea pig at the concentration of 5 x 10 e-4 M; format: functional, Cardiac atrium; outline: as §1
Cavia porcellus [17] = species: Cavia porcellus; assay: Effect on frequency rate of spontaneously beating atria from reserpine treated guinea pigs at the concentration of 2 x 10 e-3 M; format: functional
Cavia porcellus [18] = species: Cavia porcellus; assay: Inotropic effect in electrically driven left atrium from reserpine-treated guinea pig at the concentration of 10 e-3 M; format: functional, Cardiac atrium; outline: as §1
Cavia porcellus [19] = species: Cavia porcellus; assay: Inotropic effect in electrically driven left atrium from reserpine-treated guinea pig at the concentration of 2 x 10 e-3 M; format: functional, Cardiac atrium; outline: as §1
Cavia porcellus [20] = species: Cavia porcellus; assay: Effect on frequency rate of spontaneously beating atria from reserpine treated guinea pigs at the concentration of 10 e-4 M; format: functional
Cavia porcellus [21] = species: Cavia porcellus; assay: Effect on frequency rate of spontaneously beating atria from reserpine treated guinea pigs at the concentration of 5 x 10 e-4 M; format: functional
Cavia porcellus [22] = species: Cavia porcellus; assay: Inotropic effect in electrically driven left atrium from reserpine-treated guinea pig at the concentration of 10 e-5 M; format: functional, Cardiac atrium; outline: as §1
Cavia porcellus [23] = species: Cavia porcellus; assay: Effect on contractile force of spontaneously beating atria from reserpine treated guinea pigs at the concentration of 10 e-3 M; format: functional
Cavia porcellus [24] = species: Cavia porcellus; assay: Effect on frequency rate of spontaneously beating atria from reserpine treated guinea pigs at the concentration of 10 e-3 M; format: functional
[25] = Logarithm of the sum of contributions of each atom to the total lipophilicity of the molecule; format: physicochemical; conditions: octanol/water
Cavia porcellus [26] = species: Cavia porcellus; assay: Effect on contractile force of spontaneously beating atria from reserpine treated guinea pigs at the concentration of 5x 10 e-5 M; format: functional
Cavia porcellus [27] = species: Cavia porcellus; assay: Inotropic effect in electrically driven left atrium from reserpine-treated guinea pig at the concentration of 5 x 10 e-5 M; format: functional, Cardiac atrium; outline: as §1
Cavia porcellus [28] = species: Cavia porcellus; assay: Effect on contractile force of spontaneously beating atria from reserpine treated guinea pigs at the concentration of 10 e-4 M; format: functional
Cavia porcellus [29] = species: Cavia porcellus; assay: Effect on contractile force of spontaneously beating atria from reserpine treated guinea pigs at the concentration of 2 x 10 e-3 M; format: functional
Cavia porcellus [30] = species: Cavia porcellus; assay: Effect on inotropic response to 10 e-6 8-phenyltheophylline in electrically driven left atrium from reserpine-treated guinea pigs at 10 e-4 M; format: functional, Cardiac atrium
Outline: (§2)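 Paced left atrium (1.5 Hz, 0.5 g load) from reserpine-pretreated guinea pigs. Test agent (10^-4 or 5×10^-5 M) added to perfusion 10 min before cumulative 8-phenyltheophylline (10^-6–10^-4 M). Developed tension as % increase over control. Mean ± SEM of four assays from four experiments; Student's t test against atria without the test agent.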

Cavia porcellus [31] = species: Cavia porcellus; assay: Effect on inotropic response to 3 x 10 e-5 8-phenyltheophylline in electrically driven left atrium from reserpine-treated guinea pigs at 10 e-4 M; format: functional, Cardiac atrium; outline: as §2
Cavia porcellus [32] = species: Cavia porcellus; assay: Effect on contractile force of spontaneously beating atria from reserpine treated guinea pigs at the concentration of 10 e-5 M (negative ionotropic effect); format: functional
Cavia porcellus [33] = species: Cavia porcellus; assay: Effect on inotropic response to 10 e-5 8-phenyltheophylline in electrically driven left atrium from reserpine-treated guinea pigs at 10 e-4 M; format: functional, Cardiac atrium; outline: as §2
Cavia porcellus [34] = species: Cavia porcellus; assay: Effect on inotropic response to 10 e-5 8-phenyltheophylline in electrically driven left atrium from reserpine-treated guinea pigs; format: functional, Cardiac atrium; outline: as §2
Cavia porcellus [35] = species: Cavia porcellus; assay: Effect on inotropic response to 10 e-6 8-phenyltheophylline in electrically driven left atrium from reserpine-treated guinea pigs; format: functional, Cardiac atrium; outline: as §2
Cavia porcellus [36] = species: Cavia porcellus; assay: Effect on inotropic response to 3 x 10 e-6 8-phenyltheophylline in electrically driven left atrium from reserpine-treated guinea pigs at 10 e-4 M; format: functional, Cardiac atrium; outline: as §2
Cavia porcellus [37] = species: Cavia porcellus; assay: Effect on inotropic response to 3 x 10 e-5 8-phenyltheophylline in electrically driven left atrium from reserpine-treated guinea pigs; format: functional, Cardiac atrium; outline: as §2
Cavia porcellus [38] = species: Cavia porcellus; assay: Effect on inotropic response to 10 e-5 8-phenyltheophylline in electrically driven left atrium from reserpine-treated guinea pigs at 5 x 10 e-5 M; format: functional, Cardiac atrium; outline: as §2
Cavia porcellus [39] = species: Cavia porcellus; assay: Effect on inotropic response to 3x 10 e-5 8-phenyltheophylline in electrically driven left atrium from reserpine-treated guinea pigs at 5 x 10 e-5 M; format: functional, Cardiac atrium; outline: as §2
Cavia porcellus [40] = species: Cavia porcellus; assay: Effect on inotropic response to 10 e-4 8-phenyltheophylline in electrically driven left atrium from reserpine-treated guinea pigs; format: functional, Cardiac atrium; outline: as §2
Cavia porcellus [41] = species: Cavia porcellus; assay: Effect on inotropic response to 10 e-6 8-phenyltheophylline in electrically driven left atrium from reserpine-treated guinea pigs at 5 x 10 e-5 M; format: functional, Cardiac atrium; outline: as §2
Cavia porcellus [42] = species: Cavia porcellus; assay: Effect on inotropic response to 3 x 10 e-6 8-phenyltheophylline in electrically driven left atrium from reserpine-treated guinea pigs; format: functional, Cardiac atrium; outline: as §2
Cavia porcellus [43] = species: Cavia porcellus; assay: Effect on inotropic response to 10 e-4 8-phenyltheophylline in electrically driven left atrium from reserpine-treated guinea pigs at 5 x 10 e-5 M; format: functional, Cardiac atrium; outline: as §2
Cavia porcellus [44] = species: Cavia porcellus; assay: Effect on inotropic response to 3 x 10 e-6 8-phenyltheophylline in electrically driven left atrium from reserpine-treated guinea pigs at 5 x 10 e-5 M; format: functional, Cardiac atrium; outline: as §2
Cavia porcellus [45] = species: Cavia porcellus; assay: Effect on inotropic response to 10 e-4 8-phenyltheophylline in electrically driven left atrium from reserpine-treated guinea pigs at 10 e-4 M; format: functional, Cardiac atrium; outline: as §2

N#Cc1cc(C(=O)c2ccccc2)c(-c2ccccc2)nc1O
Increase (Cavia porcellus [1]): -35.54% | Increase (Cavia porcellus [2]): 0.5% | Increase (Cavia porcellus [3]): -22.26% | Increase (Cavia porcellus [4]): 1.22% | Increase (Cavia porcellus [5]): -6.26% | Increase (Cavia porcellus [6]): -6.67% | Increase (Cavia porcellus [7]): -32.19% | Increase (Cavia porcellus [8]): -9.96% | Increase (Cavia porcellus [9]): -8.29% | Increase (Cavia porcellus [10]): -3.36% | Increase (Cavia porcellus [11]): -39.43% | Increase (Cavia porcellus [12]): -3.01%

O=C(O)c1cc2c(nc1O)CCCC2=O
Increase (Cavia porcellus [13]): arrhythmias

Nc1cc(-c2ccncc2)c[nH]c1=O [INAMRINONE]
Increase (Cavia porcellus [14]): 17.52% | Increase (Cavia porcellus [15]): 23.92% | Increase (Cavia porcellus [2]): 4.62% and 8.85% | Increase (Cavia porcellus [16]): 22.3% | Increase (Cavia porcellus [17]): 26.3% | Increase (Cavia porcellus [4]): 7.08% | Increase (Cavia porcellus [18]): 27% | Increase (Cavia porcellus [19]): 34.6% | Increase (Cavia porcellus [20]): 15.68% | Increase (Cavia porcellus [21]): 24.11% | Increase (Cavia porcellus [22]): 4.5% | Increase (Cavia porcellus [23]): 28.81% | Increase (Cavia porcellus [24]): 30.69% | logP [25]: 2.66 | Increase (Cavia porcellus [26]): 11.52% | Increase (Cavia porcellus [27]): 6.49% | Increase (Cavia porcellus [28]): 17.92% | Increase (Cavia porcellus [29]): 25.3%

O=C(O)c1cc(C(=O)c2ccccc2)c(-c2ccccc2)nc1O
Increase (Cavia porcellus [1]): -90.39% | Increase (Cavia porcellus [3]): -10.02% | Increase (Cavia porcellus [4]): 2.45% | Increase (Cavia porcellus [5]): -14.43% | Increase (Cavia porcellus [6]): -1.52% | Increase (Cavia porcellus [7]): -61.56% | Increase (Cavia porcellus [8]): -35.93% | Increase (Cavia porcellus [9]): -25.3% | Increase (Cavia porcellus [10]): -5.31% | Increase (Cavia porcellus [11]): -100% | Increase (Cavia porcellus [12]): -2.23% and -3.38%

Cc1[nH]c(=O)c(C#N)cc1-c1ccncc1 [MILRINONE]
Increase (Cavia porcellus [14]): 34.61% | Increase (Cavia porcellus [15]): 46.52% | Increase (Cavia porcellus [2]): 16.41% and 28.1% | Increase (Cavia porcellus [16]): 44.72% | Increase (Cavia porcellus [17]): 31.79% | Increase (Cavia porcellus [4]): 18.25% | Increase (Cavia porcellus [18]): 41.96% | Increase (Cavia porcellus [19]): 37.95% | Increase (Cavia porcellus [20]): 35.26% | Increase (Cavia porcellus [21]): 43.96% | Increase (Cavia porcellus [22]): 13.25% | Increase (Cavia porcellus [23]): 33.09% | Increase (Cavia porcellus [24]): 39.2% | logP [25]: 2.89 | Increase (Cavia porcellus [26]): 31.32% | Increase (Cavia porcellus [27]): 22.83% | Increase (Cavia porcellus [28]): 38.76% | Increase (Cavia porcellus [29]): 29.31%

O=C(c1ccccc1)c1ccc(O)nc1-c1ccccc1
Increase (Cavia porcellus [30]): 4.56% | Increase (Cavia porcellus [1]): -43.71% | Increase (Cavia porcellus [31]): 20.17% | Increase (Cavia porcellus [32]): -2.67% | Increase (Cavia porcellus [3]): -24.76% | Increase (Cavia porcellus [33]): 18.78% | Increase (Cavia porcellus [34]): 11.19% | Increase (Cavia porcellus [5]): -24.37% | Increase (Cavia porcellus [6]): -7.3% | Increase (Cavia porcellus [35]): 4.27% | Increase (Cavia porcellus [36]): 11.38% | Increase (Cavia porcellus [37]): 14.72% | Increase (Cavia porcellus [7]): -38.32% | Increase (Cavia porcellus [38]): 14.44% | Increase (Cavia porcellus [39]): 17.41% | Increase (Cavia porcellus [40]): 20.81% | logP [25]: 3.82 | Increase (Cavia porcellus [8]): -40.57% | Increase (Cavia porcellus [9]): -32.89% | Increase (Cavia porcellus [41]): 5.7% | Increase (Cavia porcellus [42]): 7.33% | Increase (Cavia porcellus [43]): 25.91% | Increase (Cavia porcellus [44]): 8.13% | Increase (Cavia porcellus [45]): 27.05% | Increase (Cavia porcellus [10]): -14.92% | Increase (Cavia porcellus [11]): -46.27% | Increase (Cavia porcellus [12]): -4.26% and -9.3%
